Data on 18 compounds can be found in ChEMBL document CHEMBL1124358, “Synthesis and pharmacological evaluation of CNS activities of [1,2,3]triazolo[4,5-b][1,5]-, imidazolo[4,5-b][1,5]-, and pyrido[2,3-b][1,5]benzodiazepines. 10-Piperazinyl-4H-1,2,3-triazolo[4,5-b][1,5]benzodiazepines with neuroleptic activity” (J Med Chem, 1989).

Each structure is given as a SMILES string.

By IC50 is commonly meant the concentration that inhibits the measured activity by half. A higher IC50 goes with lower potency.

The target in assay [1] is T1, D(2) dopamine receptor (Bos taurus, UniProt P20288). Nature of the assay: Inhibitory activity against Dopamine receptor D2 in calf caudate tissue, using [3H]spiperone as the radioligand.
T1 sequence (P20288 whole entry): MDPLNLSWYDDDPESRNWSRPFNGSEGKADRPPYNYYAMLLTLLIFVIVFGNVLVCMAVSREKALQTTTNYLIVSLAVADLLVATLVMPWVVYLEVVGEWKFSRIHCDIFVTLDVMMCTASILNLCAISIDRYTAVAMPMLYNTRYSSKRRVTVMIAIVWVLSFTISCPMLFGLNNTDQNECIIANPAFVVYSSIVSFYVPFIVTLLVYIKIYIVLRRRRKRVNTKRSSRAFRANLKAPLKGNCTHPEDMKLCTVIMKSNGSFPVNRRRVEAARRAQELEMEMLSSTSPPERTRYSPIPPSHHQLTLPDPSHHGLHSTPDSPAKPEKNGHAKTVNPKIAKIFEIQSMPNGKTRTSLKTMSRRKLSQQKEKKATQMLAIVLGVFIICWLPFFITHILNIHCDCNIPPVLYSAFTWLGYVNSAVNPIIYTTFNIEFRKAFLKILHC
The species named for assay [2] is Rattus norvegicus. Nature of the assay: Inhibition of conditioned avoidance response in rats, peroral dose. Format: functional.
Assay [3] has as its system Mus musculus. Nature of the assay: Effective dose required to produce hypothermia in mouse when administered peroral. The assay is classed as functional. The method, boiled down: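 Rectal temperature recorded in groups of three CFW mice (21–23 g) at 0.25, 2.5 and 5.0 h after oral compound (water or 0.5% carboxymethylcellulose). Changes in group mean temperature from the initial mean were summed over the three times. Hypothermia was taken as a summed mean fall >4 °C.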

Assay [4] relates to Mus musculus. Nature of the assay: Effective dose required to evoke catalepsy in mouse when administered perorally. The assay is classed as functional. In a few lines: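 CFW mice (21–23 g), groups of three, oral dosing in water or 0.5% carboxymethylcellulose. Scored at 0.25, 2.5 and 5.0 h for holding one hind limb on a 2 cm rubber bung and staying on a vertical grid. EDmin is the dose below which no catalepsy occurred at any time.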

The subject of assay [5] is Rattus norvegicus. Nature of the assay: Effective dose against muscular incoordination in rats determined by rotarod test when administered peroral. Format: functional. The method, boiled down:
(§1)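 Male Olac Wistar rats (140–150 g), fed and watered ad libitum, in groups of five, dosed orally (water solution or 0.5% carboxymethylcellulose suspension). Tested at 1 and 2 h on a horizontal rod rotating at 2 rpm, 32 mm diameter, with a 30 s cutoff.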

In assay [6] the target is T1, D(2) dopamine receptor. Nature of the assay: Inhibitory activity against dopamine receptor D2 in calf caudate tissue using [3H]spiperone.
Assay [7] deals with Muscarinic acetylcholine receptor. Nature of the assay: Inhibitory activity against muscarinic cholinergic receptors in male olac rat brain, using [3H]QNB as the radioligand.
Assay [8] has the same target. Nature of the assay: Inhibitory activity against Muscarinic acetylcholine receptor in male olac rat brain, using [3H]-QNB as the radioligand.
The subject of assay [9] is Rattus norvegicus. Nature of the assay: Effective dose against muscular in coordination in rats determined by rotarod test when administered peroral. The assay is classed as functional. In a few lines:
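Male Olac Wistar rats (140–150 g), fed and watered ad libitum, groups of five; compound in distilled water or 0.5% carboxymethylcellulose given orally. Tested at 1 and 2 h on horizontal rod rotating at 2 rpm (32 mm diameter), time on rod recorded up to 30 s.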
For orientation: In the rotarod test animals must keep their balance on a rotating rod.

Assay [10] has as its system Rattus norvegicus. Nature of the assay: Effective dose against muscular incoordination in rats determined by rotarod test when administered perorally. Format: functional. In a few lines:
as §1

The target in assay [11] is T1, D(2) dopamine receptor. Nature of the assay: Inhibitory activity Dopamine receptor D2 in calf caudate tissue, using [3H]spiperone as the radioligand.

`CN1CCN(C2=Nc3ccccc3Nc3c2nnn3C)CC1` had an IC50 in assay [1] of more than 10000 nM. Further, the EDmin in assay [2] was more than 50 mg/kg.
In turn, `CN1CCN(C2=Nc3cc(Cl)c(Cl)cc3Nc3ncccc32)CC1` yielded a half-maximal inhibitory concentration (IC50) in assay [1] of 9200 nM. For the same compound, the EDmin was found to be 100 mg/kg in [3] and 50 mg/kg in [4].
For the compound `CN1CCN(C2=Nc3cc(F)ccc3Nc3c2ncn3C)CC1`, the EDmin was more than 50 mg/kg in assay [5], more than 50 mg/kg in [2], more than 400 mg/kg in assay [3] and more than 400 mg/kg in assay [4]. The IC50 is more than 100000 nM in [6] and 122000 nM in assay [7].
For the compound `CN1CCN(C2=Nc3cc(Cl)c(Cl)cc3Nc3nn(C)nc32)CC1`, the EDmin in [5] was more than 50 mg/kg; in assay [2], more than 20 mg/kg; in assay [3] it was 50 mg/kg; in assay [4] it was 100 mg/kg. The half-inhibitory concentration (IC50) in assay [1] was 2300 nM; in assay [8], more than 1000 nM.
For the compound `CN1CCN(C2=Nc3cc(Cl)ccc3Nc3nn(C)nc32)CC1`, the EDmin in assay [5] was more than 10 mg/kg; in [2], 4 mg/kg; in assay [3] it was 6 mg/kg; in assay [4], 12.5 mg/kg. Moreover, the IC50 in [1] amounted to 210 nM; in assay [8] it was 2600 nM.
Consider `Cc1nc2c(n1C)C(N1CCN(C)CC1)=Nc1cc(F)ccc1N2`, for which the EDmin in assay [5] was more than 50 mg/kg; in [2] it was more than 50 mg/kg; in assay [3], 50 mg/kg; in [4] it was more than 200 mg/kg. Besides, the IC50 in [6] was more than 10000 nM; in assay [7], more than 1000 nM.
Turning to `CN1CCN(C2=Nc3cc(Cl)ccc3Nc3ccccc32)CC1` [CLOZAPINE], the EDmin in assay [2] worked out at 30 mg/kg; in assay [9] it was 40 mg/kg; in assay [3] it was 50 mg/kg; in assay [4], 100 mg/kg.
As to `CCn1nc2c(n1)C(N1CCN(C)CC1)=Nc1cc(Cl)ccc1N2`, the EDmin is more than 5 mg/kg in [5], 5 mg/kg in assay [2], 12.5 mg/kg in assay [3] and 12.5 mg/kg in assay [4]. Also, the figures for the IC50 in assay [6] and in assay [7] were 67 nM and 2400 nM, respectively.
With `CN1CCN(C2=Nc3cc(C(F)(F)F)ccc3Nc3nn(C)nc32)CC1`, the EDmin in [5] was 25 mg/kg; in [2], more than 25 mg/kg; in [3], 50 mg/kg; in assay [4] it was 50 mg/kg. In addition, the IC50 in assay [1] is 1100 nM; in assay [8], more than 1000 nM.
In the case of `CCn1nc2c(n1)C(N1CCN(C)CC1)=Nc1cc(F)ccc1N2`, the EDmin in assay [5] was found to be 10 mg/kg; in assay [2] it was 5 mg/kg; in assay [3], 12.5 mg/kg; in [4], 12.5 mg/kg. Besides, the figures for the 50% inhibitory concentration (IC50) in assay [6] and in [7] were 180 nM and more than 1000 nM, respectively.
In assay [1], `CN1CCN(C2=Nc3ccccc3Nc3ncccc32)CC1` had an IC50 of more than 10000 nM. The compound also registered an EDmin in assay [3] of 100 mg/kg.
With `CN1CCN(C2=Nc3cc(F)ccc3Nc3ncn(C)c32)CC1`, the EDmin in assay [5] is 40 mg/kg; in assay [2], more than 20 mg/kg; in assay [3] it was 25 mg/kg; in [4], 100 mg/kg. Moreover, the IC50 in assay [6] is more than 10000 nM; in assay [7], more than 1000 nM.
As to `CN1CCN(C2=Nc3cc(F)ccc3Nc3nn(C)nc32)CC1`, the half-inhibitory concentration (IC50) is 840 nM in assay [1] and more than 1000 nM in assay [8]. Moreover, the EDmin in assay [2] came to 5 mg/kg; in [10] it was 20 mg/kg; in assay [3] it was 12.5 mg/kg; in [4], 25 mg/kg.
For `CCn1cnc2c1Nc1ccc(F)cc1N=C2N1CCN(C)CC1`, the EDmin in [5] was more than 50 mg/kg; in assay [2], more than 50 mg/kg; in [3], more than 200 mg/kg; in assay [4] it was more than 200 mg/kg. For the same compound, the half-maximal inhibitory concentration (IC50) in assay [6] is more than 10000 nM; in [7], 61000 nM.
Take `CN1CCN(C2=Nc3cc(F)ccc3Nc3c2ncn3C2CCCCC2)CC1`: the EDmin is more than 50 mg/kg in assay [5], more than 50 mg/kg in assay [2], 200 mg/kg in [3] and more than 400 mg/kg in assay [4]. For the same compound, the 50% inhibitory concentration (IC50) is more than 10000 nM in assay [6] and more than 100000 nM in assay [7].
On to `CN1CCN(C2=Nc3ccccc3Nc3nn(C)nc32)CC1`, for which the EDmin in assay [2] is 5 mg/kg; in assay [10], more than 50 mg/kg; in assay [3], 25 mg/kg; in assay [4] it was 25 mg/kg. Besides, the results for the concentration for half-maximal inhibition (IC50) in assay [6] and in assay [7] were 1420 nM and more than 1000 nM, respectively.
`CN1CCN(C2=Nc3cc(Br)ccc3Nc3nn(C)nc32)CC1`: the EDmin was 5 mg/kg in assay [5], 5 mg/kg in assay [2], 12.5 mg/kg in assay [3] and 12.5 mg/kg in [4]. In addition, the concentration for half-maximal inhibition (IC50) in [8] worked out at 4000 nM; in [11] it was 300 nM.
Turning to `Cc1cc2c(s1)Nc1ccc(F)cc1N=C2N1CCN(C)CC1` [FLUMEZAPINE], the EDmin in [5] turned out to be 10 mg/kg; in [2], 5 mg/kg; in [3], 1.6 mg/kg; in [4] it was 6.25 mg/kg. The compound also showed an IC50 in assay [7] of 80 nM.
